Experimental data published in ChEMBL document CHEMBL2412975 (Bioorg Med Chem, 2013).

Assays:
[1] = Apparent clearance in human liver microsomes; format: ADME, Microsome; settings: read-out: CLH(app)
[2] = Cmax in rat at 5 mg/kg, po; format: ADME, organism-based; parameters: dose 5 mg/kg, route oral; settings: in vivo
Method in brief: (§1)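 Rat PK. Oral dose 5 mg/kg given in 0.5% methylcellulose. Cmax and AUC are reported as free drug concentrations. Bioavailability is taken relative to a 1 mg/kg intravenous dose.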

[3] = Half life in rat; format: ADME, organism-based; settings: in vivo; method in brief: as §1
Rattus norvegicus [4] = assay: Oral bioavailability in rat at 5 mg/kg; format: ADME, organism-based; settings: in vivo; method in brief: as §1
[5] = Volume of distribution at steady state in rat at 1 mg/kg, iv; format: ADME, organism-based; parameters: dose 1 mg/kg, route intravenous; settings: in vivo, read-out: Vdss
Method in brief: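 Rat, single intravenous dose of 1 mg/kg. Steady-state volume of distribution comes from the plasma profile.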

Rattus norvegicus [6] = assay: AUC in rat at 5 mg/kg, po; format: ADME, organism-based, Plasma; parameters: dose 5 mg/kg, route oral; settings: in vivo; method in brief: as §1
[7] = Lipophilicity, log D of the compound; format: physicochemical; settings: octanol/water
[8] = Metabolic stability in human liver microsomes assessed as compound remaining after 1 hr; format: ADME, Microsome; settings: read-out: Stability
Method in brief: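 Human liver microsomes incubated with compound for 1 h. Read-out is percent of parent remaining.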

Row | CLint scaled [1] [mL/min/kg] | SMILES | further results
1 | < 8 | Nc1ncnc2c1C(=O)N(c1ccc(C3CCN(C(=O)[C@H]4CC[C@@H](O)CC4)CC3)cc1)CCO2 | –
2 | < 8 | CC(C)[C@H](CO)NC(=O)C[C@H]1CC[C@H](c2ccc(N3CCOc4ncnc(N)c4C3=O)cc2)CC1 | –
3 | 15 | Nc1ncnc2c1C(=O)N(c1ccc([C@H]3CC[C@H](CC(=O)N4CCCC4)CC3)cc1)CCO2 | –
4 | < 8 | Nc1ncnc2c1C(=O)N(c1ccc([C@H]3CC[C@H](CC(=O)N4CC[C@@H](O)C4)CC3)cc1)CCO2 | –
5 | < 8 | Nc1ncnc2c1C(=O)N(c1ccc([C@H]3CC[C@H](CC(=O)N4CCOCC4)CC3)cc1)CCO2 | Cmax [2]: 425 ng/mL; half-life [3]: 2 h; F (Rattus norvegicus [4]): 77%; Vd [5]: 1.2 L/kg; AUC (Rattus norvegicus [6]): 838 ng·h/mL
6 | 9 | CN1CCN(C(=O)C[C@H]2CC[C@H](c3ccc(N4CCOc5ncnc(N)c5C4=O)cc3)CC2)CC1=O | –
7 | 107 | COC1CCN(C(=O)C[C@H]2CC[C@H](c3ccc(N4CCOc5ncnc(N)c5C4=O)cc3)CC2)CC1 | –
8 | < 8 | Nc1ncnc2c1C(=O)N(c1ccc([C@H]3CC[C@H](CC(=O)N4CC(O)C4)CC3)cc1)CCO2 | –
9 | < 8 | CC(=O)N1CCC(c2ccc(N3CCOc4ncnc(N)c4C3=O)cc2)CC1 | –
10 | 11 | CC(C)C(=O)N1CCC(c2ccc(N3CCOc4ncnc(N)c4C3=O)cc2)CC1 | –
11 | 41 | Nc1ncnc2c1C(=O)N(c1ccc(C3CCN(C(=O)C4CCCCC4)CC3)cc1)CCO2 | –
12 | < 8 | Nc1ncnc2c1C(=O)N(c1ccc(C3CCN(C(=O)C4CCOCC4)CC3)cc1)CCO2 | –
13 | < 8 | Nc1ncnc2c1C(=O)N(c1ccc(C3CCN(C(=O)c4cnon4)CC3)cc1)CCO2 | –
14 | < 8 | Nc1ncnc2c1C(=O)N(c1ccc(C3CCN(C(=O)c4ccccc4)CC3)cc1)CCO2 | –
15 | 13 | Nc1ncnc2c1C(=O)N(c1ccc(C3CCN(C(=O)c4ccno4)CC3)cc1)CCO2 | –
16 | 12 | Nc1ncnc2c1C(=O)N(c1ccc(C3CCN(C(=O)c4ccon4)CC3)cc1)CCO2 | –
17 | < 8 | N#CC[C@H]1CC[C@H](c2ccc(N3CCOc4ncnc(N)c4C3=O)cc2)CC1 | Cmax [2]: 174 ng/mL; half-life [3]: 3.1 h; F (Rattus norvegicus [4]): 85%; Vd [5]: 2 L/kg; AUC (Rattus norvegicus [6]): 801 ng·h/mL
18 | < 8 | CC(C)(O)C[C@H]1CC[C@H](c2ccc(N3CCOc4ncnc(N)c4C3=O)cc2)CC1 | Cmax [2]: 171 ng/mL; half-life [3]: 2.6 h; F (Rattus norvegicus [4]): 100%; Vd [5]: 1.3 L/kg; AUC (Rattus norvegicus [6]): 1260 ng·h/mL

Row | CLint scaled [1] [mL/min/kg] | SMILES | further results
19 | 12 | CC(C)(N)C[C@H]1CC[C@H](c2ccc(N3CCOc4ncnc(N)c4C3=O)cc2)CC1 | –
20 | < 8 | Cc1noc(C[C@H]2CC[C@H](c3ccc(N4CCOc5ncnc(N)c5C4=O)cc3)CC2)n1 | Cmax [2]: 118 ng/mL; logD [7]: 2.3; half-life [3]: 2.7 h; F (Rattus norvegicus [4]): 53%; Vd [5]: 1.2 L/kg; AUC (Rattus norvegicus [6]): 727 ng·h/mL
21 | < 8 | Cc1nnc(C[C@H]2CC[C@H](c3ccc(N4CCOc5ncnc(N)c5C4=O)cc3)CC2)o1 | –
22 | < 8 | Cc1nnc(C[C@H]2CC[C@H](c3ccc(N4CCOc5ncnc(N)c5C4=O)cc3)CC2)s1 | –
23 | < 8 | Cc1nnc(C[C@H]2CC[C@H](c3ccc(N4CCOc5ncnc(N)c5C4=O)cc3)CC2)[nH]1 | –
24 | < 8 | Cc1nnc(C[C@H]2CC[C@H](c3ccc(N4CCOc5ncnc(N)c5C4=O)cc3)CC2)n1C | –
25 | 82 | Cc1noc(CC[C@H]2CC[C@H](c3ccc(N4CCOc5ncnc(N)c5C4=O)cc3)CC2)n1 | –
26 | 11 | Nc1ncnc2c1CN(c1ccc([C@H]3CC[C@H](CCO)CC3)cc1)CCO2 | –
27 | < 8 | Cc1nc(N)c2c(n1)OCCN(c1ccc([C@H]3CC[C@H](CC(=O)O)CC3)cc1)C2=O | –
28 | 8.4 | Nc1ccnc2c1C(=O)N(c1ccc([C@H]3CC[C@H](CC(=O)O)CC3)cc1)CCO2 | –
29 | < 8 | Nc1ncnc2c1C(=O)N(c1ccc([C@H]3CC[C@H](CCC(=O)O)CC3)cc1)CCO2 | –
30 | < 8 | CN(CC(=O)O)C(=O)C[C@H]1CC[C@H](c2ccc(N3CCOc4ncnc(N)c4C3=O)cc2)CC1 | –
31 | < 8 | Nc1ncnc2c1C(=O)N(c1ccc([C@H]3CC[C@H](Cc4nnn[nH]4)CC3)cc1)CCO2 | –
32 | < 8 | NC(=O)C[C@H]1CC[C@H](c2ccc(N3CCOc4ncnc(N)c4C3=O)cc2)CC1 | Cmax [2]: 273 ng/mL; half-life [3]: 4.3 h; F (Rattus norvegicus [4]): 88%; Vd [5]: 1.6 L/kg; AUC (Rattus norvegicus [6]): 810 ng·h/mL
33 | < 8 | CCNC(=O)C[C@H]1CC[C@H](c2ccc(N3CCOc4ncnc(N)c4C3=O)cc2)CC1 | –
34 | 39 | Nc1ncnc2c1C(=O)N(c1ccc([C@H]3CC[C@H](CC(=O)NC4CCCC4)CC3)cc1)CCO2 | –
35 | < 8 | Nc1ncnc2c1C(=O)N(c1ccc([C@H]3CC[C@H](CC(=O)O)CC3)cc1)CCO2 [PF-04620110] | Cmax [2]: 225 ng/mL; remaining at 1 h [8]: 93%; half-life [3]: 7.3 h; Vd [5]: 1.8 L/kg; AUC (Rattus norvegicus [6]): 565 ng·h/mL
